# Compound activity deposited in PubChem BioAssay by Broad Institute.
# GSIS activator: GLuc luminescence reporter in INS-1E cells, primary screen for activators of glucose-dependent secretion of insulin. AID 743287, 2014. activation, % at 16.6 µM. 370,000 tested, 0.61% active. INS-1E GLuc reporter insulin secretion, 2-3 h;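 active means lowest replicate activation of at least 40%, so every replicate reaches that level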;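 further: 0% = median of neutral control wells and 100% = median of IBMX positive control wells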
# miR122 inh: miR-122 Renilla sensor signal increase in Huh7, primary screen, miR-122 inhibitor project, cell-based, single point, plate reader; activation (reporter increase), % at 12.5 µM; AID 602342, 2012; Huh7 miR-122 Renilla luciferase sensor, 48 h; neutral wells = 0, positive control = 100; 340,000 tested, 0.3% active;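 active means mean replicate activation score at least 90 and every replicate individually at or above 90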;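 further: higher luciferase means less miR-122 activity so hits act as miR-122 inhibitors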
# Env fusion inh: inhibitors of HIV-1 Env-driven cell-cell fusion, primary screen, HeLa-JRFL effector, CEM21 target cells, luciferase; inhibition, % at 12.3 µM; 360,000 tested, 1.1% active; AID 651610, 2012;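 active means mean replicate inhibition score of at least 50 and every replicate individually at or above 50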;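 further: 0% = plate neutral controls and 100% = maraviroc near 300 nM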
# Rtt109 Vps75: inhibitors of C. albicans Rtt109/Vps75 HAT, primary screen, biochemical, ThioGlo CoA-SH fluorescence, plate reader. Histone acetyltransferase RTT109 (Candida albicans (strain SC5314 / ATCC MYA-2876)), …. purified Rtt109/Vps75, 4 h. inhibition, % at 34.9 µM. 330,000 tested, 0.16% active. AID 540336, 2011;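 active means inhibition of at least 50% in every replicate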
# Target sequence (Q5AAJ8 whole entry, looked up): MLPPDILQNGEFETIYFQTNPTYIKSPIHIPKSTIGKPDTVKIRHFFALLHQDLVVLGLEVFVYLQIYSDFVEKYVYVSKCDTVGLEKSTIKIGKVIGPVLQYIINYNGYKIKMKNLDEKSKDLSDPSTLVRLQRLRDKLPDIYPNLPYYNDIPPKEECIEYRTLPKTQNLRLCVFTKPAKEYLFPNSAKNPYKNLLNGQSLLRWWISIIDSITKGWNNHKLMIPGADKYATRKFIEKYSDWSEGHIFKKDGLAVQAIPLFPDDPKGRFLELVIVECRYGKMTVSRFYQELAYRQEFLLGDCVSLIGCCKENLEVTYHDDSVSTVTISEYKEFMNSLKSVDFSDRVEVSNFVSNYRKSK
# Cneo AK release: Cryptococcus neoformans cell lysis inducers, primary screen, AK release luminescence, single concentration | 360,000 tested, 0.2% active | lysis activity, % at 15 µM | C. neoformans lysis, adenylate kinase release luminescence, 4 h; normalised: neutral wells 0, clomiphene wells 100;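 active means mean lysis activity across replicates of at least 80%, whatever share of replicates individually reach that level; inactive means mean lysis activity below 80%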
#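 Material: C. neoformans cells | Amount: Yeast cell density of 5 × 10^6 cells/mL | Medium: Fresh YPD growth medium | Dosing: Single dose | Times: Static 4 h at 37 °C with compound, 1 h detection | Detection: AK luminescence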
# dFosB activator: activators of delta FosB homodimer, primary screen, biochemical, fluorescence polarization, TAMRA-CDK5 oligo, single point. 340,000 tested, 0.99% active. purified delta FosB; percent of positive-control signal above neutral wells. activation, % at 25 µM. AID 493131, 2011. Protein FosB (Mus musculus), P13346;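 active means mean activation above about 17%, with every replicate also reaching it, limit read from the data, passing the limit was not always enough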
# Active calls of the source: *; / = no result shown; ! = not confirmed by another sample; [ ] = remark or other dose. This is a sample that favours compounds with a hit; in the whole collection about 2.4% have one here.
SMILES,GSIS activator,miR122 inh,Env fusion inh,Rtt109 Vps75,Cneo AK release,dFosB activator
CC1CCCC(NS(=O)(=O)c2cccc3nsnc23)C1C (stereo not given),9,22,13,55*,-3,-10
C=C1C(=O)c2sccc2C(c2ccc(OC)c(OC)c2)C1COC(C)=O (stereo not given),115*,/,-51,3,/,-13
NC(Cc1ccc(C(F)(F)F)cc1)c1csc(NC(=O)Nc2ccccc2Oc2ccccc2)n1 (stereo not given),6,-3,54,/,-2,/
C[C@H]1CN([C@@H](C)CO)C(=O)Cc2cc(NS(=O)(=O)c3ccc(F)cc3)ccc2O[C@H]1CN(C)Cc1ccc(C(=O)Nc2ccccc2N)cc1,5,114*[16.7 µM],-65[16.7 µM],/,-2,/
C[C@@H]1CN([C@@H](C)CO)C(=O)c2cccc(NC(=O)Nc3ccccc3)c2O[C@@H]1CN(C)Cc1ccc2c(c1)OCO2,3,0[16.7 µM],/,/,3,/
C=CC[C@H](O)c1ccc(O)c(F)c1,/,/,-14[16.7 µM],/,-7,/
COc1ccc2c3c([nH]c2c1)[C@@H](CO)N(C(=O)C1CCC1)CC31CCN(C(=O)c2ccccn2)CC1,-5,/,/,/,/,/
COC(=O)C[C@H]1c2cc(C(F)(F)F)ccc2S(=O)(=O)N1C1CCCCC1,-14,49,-5,1,1,3
C=CC[C@@H](CC(=O)N(CCO)Cc1ccccc1)C(=O)N[C@@H](COC(=O)[C@@H](CC=C)Cc1ccc(F)cc1)Cc1ccccc1,-49,-12,95*,6,0,-2
NC(N)=Nc1nc(C2COc3ccccc3O2)cs1 (stereo not given),5,/,-82,/,/,-5
OC1CCCN(Cc2ccc3ccc4cccc5ccc2c3c45)C1 (stereo not given),/,/,/,9,-1,68*
CC(C)C[C@@]12C(=O)N(c3ccc(Br)cc3)C(=O)N1[C@H](c1ccc(Br)cc1)[C@@H]1C(=O)N(C(C)(C)C)C(=O)[C@@H]12,19,6,80*,6,-1,-3
COc1ccc(-c2nc3ccccn3c2NC2CCCCC2)cc1SC1CCCCC1,/,115*,44,11,1,-7
COc1cccc(NC(=O)NC2(C(F)(F)F)Oc3ccccc3O2)c1,-7,-4,36,-10,-4,-6
CCN(CC)CCCNc1nc2cc(OC)c(OC)cc2c2nc(-c3cccnc3)nn12,/,-6,-209,79*,1,245*
O=S1(=O)CCO[C@H]2Cc3ccccc3[C@H]2N1Cc1cccc(C(F)(F)F)c1,-10,5,66*,8,1,4
COc1ccc2c3c(n(C)c2c1)[C@@H](CO)N(C(=O)Nc1ccc(F)cc1)CC31CCN(C)CC1,-17,/,/,/,/,/
COc1ccc(CCNC(=O)COC(=O)Cn2cnc3ccccc32)cc1OC,57*,/,-4,2,/,2
COCC(=O)Nc1ccc2c(c1)C(=O)N(C)[C@@H]1CC[C@@H](CC(=O)NCc3ccc(OC)cc3)O[C@@H]1CO2,-3,25[16.7 µM],0[16.7 µM],/,1,/
COc1ccc(CN(C)C[C@@H]2OCCCC[C@@H](C)Oc3ccc(NC(=O)c4ccccc4)cc3C(=O)N([C@H](C)CO)C[C@H]2C)cc1,-23,-1[16.7 µM],-10[16.7 µM],/,-2,/
CCCNC(=O)N1CC2(C1)CN(C(=O)CC)[C@@H](CO)c1[nH]c3cc(OC)ccc3c12,2,/,-20[16.7 µM],/,/,/
NC(Cc1ccccc1)c1csc(NC(=O)Nc2ccccc2Oc2ccccc2)n1 (stereo not given),8,-18,60*,/,-3,/
CC1Oc2ccccc2N(Cc2cccc(F)c2)C1=O (stereo not given),43*,-4,14,3,3,1
CCC/C=C/c1ccc(CN2C(C(C)C)C(=O)N(Cc3cn(CC4CCCCC4)nn3)CCS2(=O)=O)cc1 (stereo not given),-10,-6,68*,/,2,/
CC1=C(C(=O)OCc2ccccc2)C(c2cccnc2)c2c(n(C)c(=O)n(C)c2=O)N1 (stereo not given),42*!,10,/,18,-1,-1
SMILES,GSIS activator,miR122 inh,Env fusion inh,Rtt109 Vps75,Cneo AK release,dFosB activator
COc1ccc(NC(=O)Nc2ccc3c(c2)CC(=O)N([C@@H](C)CO)C[C@@H](C)[C@H](CN(C)Cc2ccc(Oc4ccccc4)cc2)O3)cc1,-5,5[16.7 µM],19[16.7 µM],/,44,/
COc1ccccc1-c1ccc([C@H]2[C@@H](CO)N3CCCCN(C(=O)NC4CCCC4)C[C@H]23)cc1,-28,-4[16.7 µM],/,/,-7,/
O=C(C1CCCCC1)N1C[C@@H]2[C@H](c3ccccc31)[C@H](CO)N2Cc1ccccc1Cl,-7,-40[16.7 µM],/,/,-3,/
Cc1ccc(C(O)(c2ccccc2)c2ccccc2C(C)N(C)C)c(C)c1 (stereo not given),2,/,79*,-7,/,-4
CN(C)c1ncnc2sc(-c3ccccc3)cc12,40*,-8,18,9,5,1
CCOc1ccc(NC(=O)CN2C(=O)CCSc3ccc(S(=O)(=O)N4CCCC4)cc32)cc1,0,-1,-1,1,-1,37*
CC(C)NC(=O)N1[C@@H](CO)[C@@H](c2ccccc2)C12CN(C(=O)CN(C)C)C2,7,/,/,/,/,/
CN(C)CCCNC(=O)C[C@H]1CC[C@H](NS(=O)(=O)c2ccccc2)[C@@H](CO)O1,10,/,1[16.7 µM],/,6,/
C=CC(=O)N1C/C(=C/c2ccc(Cl)cc2)C(=O)/C(=C\c2ccc(Cl)cc2)C1,/,/,102*,8,/,-15
C=CCNC(=O)C1CC1(c1cccc(C)c1)c1cccc(C)c1 (stereo not given),-14,18,5,/,0,/
CC1CCC(NCCNC(=O)c2ccco2)CC1 (stereo not given),44*,3,5,2,6,-4
C/C(N)=C(/C#N)C(=O)CSc1nc(C2CCCCC2)n(-c2ccccc2)n1,2,-1,67*!,5,2,0
O=C(CN1c2cccc3cccc(c23)S1(=O)=O)NCCc1ccccc1,12,/,/,2,-1,-11
COc1ccc(CCN2CC(=O)NC(=O)C2)cc1OC,54*,/,-19,/,-1,/
O=C(NCC1CCCO1)C1CCN(C2CCN(Cc3cccs3)CC2)CC1 (stereo not given),12,-8,9,-1,-2,10
COc1ccc2c3c(n(C)c2c1)[C@H](CO)N(C(=O)Nc1ccc(F)cc1)CC31CCN(S(=O)(=O)c2cccs2)CC1,22,/,/,/,/,/
COc1ccc2c3c(n(C)c2c1)[C@@H](CO)N(Cc1nccs1)CC31CCN(C(=O)CC2CC2)CC1,-24,/,/,/,/,/
